Measured values reported in ChEMBL document CHEMBL5331111, “Synthetic Biology Facilitates Semisynthetic Development of Type V Glycopeptide Antibiotics Targeting Vancomycin-Resistant Enterococcus” (J Med Chem, 2023).
In brackets after ≈: the same amount, converted by molar mass.

These compounds were tested on Mycobacterium tuberculosis variant bovis (assay: Antimycobacterial activity against Mycobacterium bovis BCG Pasteur ATCC 35734 assessed as inhibition of bacterial growth measured after 7 days by resazurin dye based analysis). Conditions: BCG Pasteur ATCC 35734, 168 h, time 7 day.
Format: functional
How it was run: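 Strains grown in 7H9 broth with 0.2% glycerol, 10% OADC and 0.05% Tween-80. Inoculum was about 5 × 10^5 CFU/mL, checked by plating on 7H10/OADC agar to be 3–8 × 10^5. Read at 2 days for M. smegmatis and 7 days for M. tuberculosis H37Ra, M. bovis and M. avium. Resazurin 30 μg/mL was then added for one further day. Values are averages of at least two experiments.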

Compound	MIC
CN1C(=O)[C@@H]2NC(=O)[C@@H]3NC(=O)[C@@H](c4ccc(O)cc4)NC(=O)[C@H](NC(=O)C(N)c4ccc(O)cc4)Cc4c[nH]c5cc(ccc45)-c4cc3cc(c4O)Oc3ccc(cc3)C[C@H]1C(=O)N[C@@H](C(=O)O)c1ccc(O)c(c1)Oc1ccc2cc1 (stereo partly drawn)	8 mg/L (≈ 7.14 µM)
CN1C(=O)[C@@H](c2cc(Cl)c(O)c(Cl)c2)NC(=O)[C@@H]2NC(=O)[C@@H](c3cc(Cl)c(O)c(Cl)c3)NC(=O)[C@H](NC(=O)C(=O)c3cc(Cl)c(O)c(Cl)c3)Cc3c[nH]c4cc(ccc34)-c3cc2cc(c3O)Oc2ccc(cc2)C[C@H]1C(=O)N[C@@H](C(=O)O)c1ccc(O)cc1 [ISOCOMPLESTATIN]	64 mg/L (≈ 48.2 µM)
NNC(=O)c1ccncc1 [ISONIAZID]	0.13 mg/L (≈ 0.948 µM)
